High-throughput results deposited in PubChem BioAssay by The Scripps Research Institute Molecular Screening Center.
Most compounds without a hit are left out; they make up all but 1.8% or so of the library.
M4 ag: agonists of human muscarinic M4 receptor (CHRM4) | AID 624127 | 0.14% of 360,000 active | CHO-K1 hM4/Gqi5, Fluo-8 calcium fluorescence; vehicle 0%, full acetylcholine response 100% | activation, % at 3 µM | P08173;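 active = activation above the run mean over all test wells plus 3 SD, cut at about 32% in these data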;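 note: peak over basal fluorescence ratio per well then scaled between controls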
CHRM4 antagonist: antagonists of human muscarinic M4 receptor (CHRM4); P08173; CHO-hM4 cells, ACh EC80, Fluo-8 calcium fluorescence; inhibition, % at 3 µM; 0.73% of 360,000 active;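 active = inhibition above its plate's cutoff, the mean inhibition of sample wells plus 3 SD, cut at about 27% in these data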
M5 antag: blocks acetylcholine activation of human M5 receptor | P08912 | CHO-hM5 cells, Fluo-8 calcium fluorescence, ACh EC80 | inhibition, % at 3 µM | 0.59% of 360,000 active | AID 624040;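 active = inhibition above a per-plate cutoff, the mean of that plate's test compounds plus 3 SD, cut at about 27% in these data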
Target sequence (P08912 whole entry, looked up): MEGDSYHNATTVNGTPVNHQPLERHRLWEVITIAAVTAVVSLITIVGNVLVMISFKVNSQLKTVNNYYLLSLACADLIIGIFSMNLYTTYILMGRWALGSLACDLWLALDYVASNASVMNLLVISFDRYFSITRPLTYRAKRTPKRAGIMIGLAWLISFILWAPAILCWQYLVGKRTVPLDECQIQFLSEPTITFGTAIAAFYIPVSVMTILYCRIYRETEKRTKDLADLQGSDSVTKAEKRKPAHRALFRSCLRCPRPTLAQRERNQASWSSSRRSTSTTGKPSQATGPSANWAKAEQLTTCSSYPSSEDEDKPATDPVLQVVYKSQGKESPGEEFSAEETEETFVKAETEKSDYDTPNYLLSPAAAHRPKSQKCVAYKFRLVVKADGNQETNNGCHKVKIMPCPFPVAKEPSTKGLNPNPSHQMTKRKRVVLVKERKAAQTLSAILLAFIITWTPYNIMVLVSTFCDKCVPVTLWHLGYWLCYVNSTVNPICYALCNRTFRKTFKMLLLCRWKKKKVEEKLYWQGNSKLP
CHRM4 PAM: potentiates acetylcholine response at human M4 receptor; AID 624126; 0.4% of 360,000 active; P08173; activation, % at 3 µM; CHO-K1 hM4/Gqi5, Fluo-8 calcium fluorescence, ACh EC20; 0% = ACh EC20, 100% = maximal ACh;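 active = activation above its plate's cutoff, the mean activation of sample wells plus 3 SD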
M5 PAM: potentiates acetylcholine response at human M5 receptor. P08912. CHO-K1 hM5, Fluo-8 calcium, ACh EC20 PAM; 0% = ACh EC20, 100% = ACh EC100. activation, % at 3 µM. 0.3% of 360,000 active. AID 624038;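 active = activation above the run cutoff, the mean activation of all test compounds plus 3 SD, cut at about 18% in these data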
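System: CHO-K1 cell line with stable human muscarinic M5 receptor expression | Also added: EC20 acetylcholine as agonist stimulus | Compound: One concentration, 3 µM final (nominal) | Timing: Fluo-8 loading 80 min at 37 °C plus 30 min room temperature | Measured by: Fluo-8 calcium dye fluorescence, kinetic read | Read-out basis: % activation, ACh-normalized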
M5 ag: CHRM5 agonism in calcium assay; AID 624037; 0.19% of 360,000 active; activation, % at 3 µM; CHO-K1 hM5 cells, Fluo-8 calcium fluorescence; 0% DMSO wells, 100% maximal acetylcholine response; P08912;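 active = activation above the run's mean over test compounds plus 3 SD, cut at about 23% in these data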;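 note: signal is peak over basal fluorescence ratio across the kinetic read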
A number is an active result; – = inactive.

SMILES | M4 ag | CHRM4 antagonist | M5 antag | CHRM4 PAM | M5 PAM | M5 ag
Cc1ccc(C(=O)CSc2nc3cc(S(=O)(=O)N4CCOCC4)ccc3o2)cc1 | – | – | – | – | 19 | –
CCCCc1ccc(/C=C2/C(=O)ON=C2c2ccccc2)s1 | – | – | – | 27 | – | –
O=C(CNc1cc(S(=O)(=O)N2CCOCC2)ccc1NCC1CCCO1)Nc1ccc(F)c(F)c1 (stereo unspecified) | – | – | – | – | – | –
CC(C)(C)c1ccc(Cn2nc(CC(=O)O)c3ccccc3c2=O)cc1 | – | – | – | – | 21 | –
COc1ccc(-n2cc(CNCc3cccnc3)c(-c3cccc(F)c3)n2)cc1 | – | – | – | – | – | –
CCOC(=O)c1c(SCCN2CCCCC2)n(-c2ccccc2)c(=S)n(-c2ccccc2)c1=O | – | – | – | – | – | –
COc1ccc(NC(=O)c2nnn(CC(=O)Nc3ccc4c(c3)OCO4)c2N)cc1OC | – | – | – | – | – | –
CCN(CC(=O)Nc1c(F)cccc1F)C(=O)C1CCN(c2ncnc3sc(C)c(C)c23)CC1 | – | – | – | – | – | –
CCN(C(=O)/C=C/c1ccc2c(c1)OCO2)c1ccccc1 | – | – | – | 23.8 | 19.7 | –
c1ccc(-c2ccc(OCCCNC3CCCC3)cc2)cc1 | – | 39 | 33 | – | – | –
O=C(O)c1ccccc1C(=O)c1cccc2ccccc12 | – | – | – | – | – | –
Cc1cccc(OCC(=O)Nc2ccc(N3CCN(C(=O)c4ccco4)CC3)cc2)c1 | – | – | 27 | – | – | –
Cc1ccc(C(C)C)c(OCC(=O)NNC(=O)Nc2ccccc2)c1 | – | – | – | – | – | –
O=C(Nc1ccc(Cl)cc1)[C@@H]1[C@@H]2C(=O)N(c3ccc4ccccc4c3)C(=O)[C@@H]2[C@H]2C=CC=NN21 | – | – | – | – | 32 | –
CCCCn1c(N)c(N(CC(C)C)C(=O)CSc2nnc(-c3ccc(Cl)cc3)o2)c(=O)[nH]c1=O | – | – | – | – | – | –
CCOC(=O)C1CCCN(C(=S)Nc2ccc(C)cc2C)C1 (stereo unspecified) | – | – | – | – | – | 36
Cc1cc(/C=C\c2ccc3cc(N(C)C)ccc3[n+]2C)c(C)n1-c1ccccc1 | – | 45.3 | 40.1 | – | – | –
Cc1cc(C(=O)O)ccc1-c1ccc(/C=C2\NC(=O)N(Cc3ccc(F)cc3)C2=O)o1 | – | – | – | – | – | –
COc1cc(CN2CCNC(=O)C2CC(=O)N(C)CCN2CCOCC2)cc(OC)c1 (stereo unspecified) | – | – | – | – | – | –
COC(=O)c1sccc1S(=O)(=O)NCc1ccc(S(N)(=O)=O)cc1 | – | – | – | – | – | –
O=c1oc2cc(O)ccc2cc1S(=O)(=O)c1ccccc1 | – | – | – | – | – | –
COC(=O)c1ccccc1NC(=O)c1onc(C)c1Cl | – | – | – | – | – | –
Cc1ccc(C)c(N2CCN(CCN3CCCCC3)CC2)c1 | – | – | – | – | – | –
CCCC1N2CC3([N+](=O)[O-])CN1CC([N+](=O)[O-])(C2)C3(C)C (stereo unspecified) | – | – | – | 20 | – | –
COc1ccc(-c2ccc(C(=O)NCc3ccncc3)c3occc23)c(C)c1 | – | – | 32 | – | – | –
SMILES | M4 ag | CHRM4 antagonist | M5 antag | CHRM4 PAM | M5 PAM | M5 ag
COc1cc(OC)c(/C=N/NC(=O)Cn2nc([N+](=O)[O-])cc2C)c(OC)c1 | – | – | – | 11.9 | – | –
CCOc1ccc(S(=O)(=O)NC(Cc2cnc[nH]2)C(=O)O)cc1 (stereo unspecified) | – | – | – | 21 | – | –
O=C(Nc1ccc(Cl)c(C(F)(F)F)c1)C1Cc2c(-c3ccccc3)ccnc2O1 (stereo unspecified) | – | – | – | – | – | –
O=C(O)c1ccc(NC2=C/C(=N/S(=O)(=O)c3cccs3)c3ccccc3C2=O)cc1 | – | – | – | – | – | –
COc1ccc(O)c(C(=O)/C=C/c2cc3ccccc3o2)c1 | – | – | – | 18.5 | – | –
COc1ccccc1C(=O)Nc1nc(-c2ccc(S(=O)(=O)N3CCOCC3)cc2)cs1 | – | 36.2 | 29.9 | – | – | –
Cc1ccc(NC(=S)NCc2ccc(S(N)(=O)=O)cc2)c(C)c1 | – | 28 | – | – | – | –
O=C(C(=O)N1CCN(c2ccccc2)CC1)c1ccncc1 | – | – | – | – | – | –
